The record followed here is ChEMBL document CHEMBL1800019, “Highly potent activity of (1R,2R,6S)-3-methyl-6-(prop-1-en-2-yl)cyclohex-3-ene-1,2-diol in animal models of Parkinson's disease” (2011).

Activity calls are given as the source filed them. The calls are words filed in the database; no cut-off is given here.

For assay [1], the system named is Mus musculus. Nature of the assay: Antiparkinsonian effect against MPTP-induced hypokinesia in C57/BL6 mouse assessed as number of locomotory acts at 20 mg/kg, po administered 15 mins after 30 mg/kg, ip MPTP challenge measured after 1.5 hrs of compound administration for 2 mins (reference value: 84.1 +/- 1.9 locomotor acts). In kind it is functional, C57Bl/6. In a few lines:
(§1)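 Male C57BL/6 mice (25–30 g) were given MPTP 0.17 mmol/kg (30 mg/kg) ip and, 15 min later, test agent 0.12 mmol/kg (20 mg/kg) po. Controls received saline. An open-field test (Tru Scan) was run 1.5 h after MPTP for 2 min, recording acts, locomotion time, distance, speed, upright postures and explored holes.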

For assay [2], the system named is Mus musculus. Nature of the assay: Antiparkinsonian effect against MPTP-induced hypokinesia in C57/BL6 mouse assessed as time of locomotory activity at 20 mg/kg, po administered 15 mins after 30 mg/kg, ip MPTP challenge measured after 1.5 hrs of compound administration for 2 mins (reference value: 58.3 +/- 3.9 sec). In kind it is functional, C57Bl/6. An outline of the steps: as §1

Assay [3] deals with Mus musculus. Nature of the assay: Antiparkinsonian effect against MPTP-induced hypokinesia in C57/BL6 mouse assessed as movement distance at 20 mg/kg, po administered 15 mins after 30 mg/kg, ip MPTP challenge […] for 2 mins (reference value: 276.8 +/- 27.8 cm). In kind it is functional, C57Bl/6.
For assay [4], the system named is Mus musculus. Nature of the assay: Antiparkinsonian effect against MPTP-induced hypokinesia in C57/BL6 mouse assessed as movement speed at 20 mg/kg, po administered 15 mins after 30 mg/kg, ip MPTP challenge measured after 1.5 hrs of compound administration for 2 mins (reference value: 2.3 +/- 0.2 cm/s). In kind it is functional, C57Bl/6. In a few lines:
as §1

The test system of assay [5] is Mus musculus. Nature of the assay: Antiparkinsonian effect against MPTP-induced hypokinesia in C57/BL6 mouse assessed as number of holes explored at 20 mg/kg, po administered 15 mins after 30 mg/kg, ip MPTP challenge measured after 1.5 hrs of compound administration for 2 mins (reference value: 15.6 +/- 3.3 holes explored). In kind it is functional, C57Bl/6. In a few lines:
as §1

The test system of assay [6] is Mus musculus. Nature of the assay: Antiparkinsonian effect against MPTP-induced hypokinesia in C57/BL6 mouse assessed as number of upright postures at 20 mg/kg, po administered 15 mins after 30 mg/kg, ip MPTP challenge measured after 1.5 hrs of compound administration for 2 mins (reference value: 6.5 +/- 1.3 upright postures). In kind it is functional, C57Bl/6. In a few lines:
as §1

The subject of assay [7] is Rattus norvegicus. Briefly: Antiparkinsonian effect against MPTP-induced hypokinesia in Wistar rat assessed as time of locomotory activity at 10 mg/kg, po administered 30 days post 20 mg/kg, ip MPTP challenge measured on 30th day 2 hrs post compound administration for 2 mins (reference value: 69.7 +/- 2.1s). It counts as functional.
Assay [8] relates to Rattus norvegicus. Nature of the assay: Antiparkinsonian effect against MPTP-induced hypokinesia in Wistar rat assessed as movement distance at 10 mg/kg, po administered 30 days post 20 mg/kg, ip MPTP challenge measured on 30th day 2 hrs post compound administration for 2 mins (reference value: 367 +/- 21.2 cm). It counts as functional.
In assay [9] the test system is Rattus norvegicus. Briefly: Antiparkinsonian effect against MPTP-induced hypokinesia in Wistar rat assessed as number of holes explored at 10 mg/kg, po administered 30 days post 20 mg/kg, ip MPTP challenge measured on 30th day 2 hrs post compound administration for 2 mins (reference value: 4.6 +/- 0.9 holes explored). It counts as functional.
Assay [10] has as its system Rattus norvegicus. Nature of the assay: Antiparkinsonian effect against MPTP-induced hypokinesia in Wistar rat assessed as number of upright postures at 10 mg/kg, po administered 30 days post 20 mg/kg, ip MPTP challenge measured on 30th day 2 hrs post compound administration for 2 mins (reference value: 14.6 +/- 1.8 upright postures). It counts as functional.
Assay [11] deals with Rattus norvegicus. Nature of the assay: Antiparkinsonian effect against MPTP-induced hypokinesia in Wistar rat assessed as number of locomotory acts at 10 mg/kg, po administered 30 days post 40 mg/kg, ip MPTP challenge measured on 30th day 2 hrs post compound administration for 2 mins (reference value: 80.3 +/- 2.5 locomotor acts).
For assay [12], the system named is Rattus norvegicus. Briefly: Inhibition of haloperidol-induced catalepsy in Wistar rat at 20 mg/kg, po administered 10 mins before haloperidol challenge measured for 30 to 240 mins. It counts as functional, organism-based. Details: dose 20 mg/kg. An outline of the steps: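 Male Wistar rats (six per group) were dosed po with 0.12 mmol/kg (20 mg/kg), and 10 min later received haloperidol 4.0 μmol/kg (1.5 mg/kg) ip in saline. Controls received haloperidol only. Immobility time on parallel bars was recorded at 30, 60, 120, 180 and 240 min at rt. Total catalepsy duration and % cataleptic animals were scored.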

The subject of assay [13] is Mus musculus. Nature of the assay: Antiparkinsonian effect against MPTP-induced hypokinesia in C57/BL6 mouse assessed as number of locomotory acts at 20 mg/kg, po administered 24 hrs after 4 X 20 mg/kg, ip MPTP challenge measured after 2 hrs of compound administration for 2 mins (reference value: 73.3 +/- 2.3 locomotor acts). In kind it is functional, C57Bl/6.
In assay [14] the test system is Mus musculus. Nature of the assay: Antiparkinsonian effect against MPTP-induced hypokinesia in C57/BL6 mouse assessed as time of locomotory activity at 20 mg/kg, po administered 24 hrs after 4 X 20 mg/kg, ip MPTP challenge measured after 2 hrs of compound administration for 2 mins (reference value: 90.0 +/- 1.4 sec). In kind it is functional, C57Bl/6.
Assay [15] relates to Mus musculus. Nature of the assay: Antiparkinsonian effect against MPTP-induced hypokinesia in C57/BL6 mouse assessed as movement distance at 20 mg/kg, po administered 24 hrs after 4 X 20 mg/kg, ip MPTP challenge measured after 2 hrs of compound administration for 2 mins (reference value: 556.7 +/- 19.6 cm). It counts as functional, C57Bl/6.
For assay [16], the system named is Mus musculus. Nature of the assay: Antiparkinsonian effect against MPTP-induced hypokinesia in C57/BL6 mouse assessed as movement speed at 20 mg/kg, po administered 24 hrs after 4 X 20 mg/kg, ip MPTP challenge measured after 2 hrs of compound administration for 2 mins (reference value: 4.6 +/- 0.2 cm/s). In kind it is functional, C57Bl/6.
In assay [17] the test system is Mus musculus. Briefly: Antiparkinsonian effect against MPTP-induced hypokinesia in C57/BL6 mouse assessed as number of holes explored at 20 mg/kg, po administered 24 hrs after 4 X 20 mg/kg, ip MPTP challenge measured after 2 hrs of compound administration for 2 mins (reference value: 4.1 +/- 1.1 holes explored). In kind it is functional, C57Bl/6.
Assay [18] concerns Mus musculus. Nature of the assay: Antiparkinsonian effect against MPTP-induced hypokinesia in C57/BL6 mouse assessed as number of upright postures at 20 mg/kg, po administered 24 hrs after 4 X 20 mg/kg, ip MPTP challenge measured after 2 hrs of compound administration for 2 mins (reference value: 24.9 +/- 3.3 upright postures). In kind it is functional, C57Bl/6.
The subject of assay [19] is Rattus norvegicus. Nature of the assay: Antiparkinsonian effect against MPTP-induced hypokinesia in Wistar rat assessed as number of locomotory acts at 20 mg/kg, po administered 30 days post 20 mg/kg, ip MPTP challenge measured on 30th day 2 hrs post compound administration for 2 mins (reference value: 80.3 +/- 2.5 locomotor acts). It counts as functional.
The test system of assay [20] is Rattus norvegicus. Briefly: Antiparkinsonian effect against MPTP-induced hypokinesia in Wistar rat assessed as movement speed at 20 mg/kg, po administered 30 days post ip MPTP challenge measured on 30th day 2 hrs post compound administration for 2 mins (reference value: 3.0 +/- 0.2 cm/s).
In assay [21] the test system is Rattus norvegicus. Briefly: Antiparkinsonian effect against MPTP-induced hypokinesia in Wistar rat assessed as movement distance at 20 mg/kg, po administered 30 days post ip MPTP challenge measured on 30th day 2 hrs post compound administration for 2 mins (reference value: 367 +/- 21.2 cm).
The test system of assay [22] is Rattus norvegicus. Briefly: Antiparkinsonian effect against MPTP-induced hypokinesia in Wistar rat assessed as number of holes explored at 20 mg/kg, po administered 30 days post ip MPTP challenge measured on 30th day 2 hrs post compound administration for 2 mins (reference value: 4.6 +/- 0.9 holes explored).
Assay [23] concerns Rattus norvegicus. Nature of the assay: Antiparkinsonian effect against MPTP-induced hypokinesia in Wistar rat assessed as time of locomotory activity at 20 mg/kg, po administered 30 days post 40 mg/kg, ip MPTP challenge measured on 30th day 2 hrs post compound administration for 2 mins (reference value: 69.7 +/- 2.1 sec).
Assay [24] has as its system Rattus norvegicus. Briefly: Antiparkinsonian effect against MPTP-induced hypokinesia in Wistar rat assessed as number of upright postures at 20 mg/kg, po administered 30 days post 40 mg/kg, ip MPTP challenge measured on 30th day 2 hrs post compound administration for 2 mins (reference value: 14.6 +/- 1.8 upright postures).

As for `C=C(C)[C@@H]1CC=C(C)[C@H](O)[C@H]1O`, the Activity is recorded as 77.4 in the assay with Mus musculus [1], 2.1 cm/s in the assay on Mus musculus [4], 8.1 in the assay with Mus musculus [5] and 10.3 with Mus musculus [6]. Besides, in the assay on Mus musculus [2], the Time is reported as 55.7 s. The Movement distance in the assay on Mus musculus [3] was 253.3 cm.

Regarding `C=C(C)[C@H]1CC=C(C)[C@@H](O)[C@@H]1O`, the Activity amounted to 65.5 in the assay with Mus musculus [1], 1.3 cm/s with Mus musculus [4], 3.9 with Mus musculus [5] and 4.7 with Mus musculus [6]. Further, the Time in the assay with Mus musculus [2] was 46.9 s. Further, the Movement distance in the assay with Mus musculus [3] is given as 158.8 cm.

`C=C(C)[C@@H]1CC=C(C)[C@@H](O)[C@H]1O`: the Activity is on record as 64.9 in the assay on Mus musculus [1], 1.7 cm/s with Mus musculus [4], 3.5 with Mus musculus [5] and 4 in the assay with Mus musculus [6]. Moreover, the Time in the assay with Mus musculus [2] came out at 45.5 s. Further, the Movement distance in the assay with Mus musculus [3] amounted to 212.4 cm.

On to `N[C@@H](Cc1ccc(O)c(O)c1)C(=O)O` [LEVODOPA], for which the Time in the assay with Rattus norvegicus [7] stood at 65.1 s. For the same compound, the Activity came to 316.8 cm in the assay with Rattus norvegicus [8], 4.6 in the assay on Rattus norvegicus [9], 9.6 with Rattus norvegicus [10] and 86 with Rattus norvegicus [11].

For `C=C(C)[C@H]1CC=C(C)[C@H](O)[C@H]1O`, the Activity with Mus musculus [1] was 57.9; in the assay with Mus musculus [4], 1.1 cm/s; in the assay with Mus musculus [5] it was 4.4; with Mus musculus [6], 2.5. For the same compound, the Time in the assay with Mus musculus [2] was 34.9 s. Also, the Movement distance in the assay with Mus musculus [3] amounted to 147.8 cm.

On to `C=C(C)[C@@H]1CC=C(C)[C@H](O)[C@@H]1O`, for which the Activity with Mus musculus [1] was 28.5; with Mus musculus [4], 0.4 cm/s; in the assay on Mus musculus [5], 0.9; with Mus musculus [6], 1.7. The Time in the assay with Mus musculus [2] is 15 s. Also, the Movement distance with Mus musculus [3] is given as 55.9 cm.

`C=C(C)[C@H]1CC=C(C)[C@H](O)[C@@H]1O`: the Activity in the assay on Mus musculus [1] was 80.2; with Mus musculus [4] it was 1.2 cm/s; in the assay on Mus musculus [5] it was 14.4; in the assay with Mus musculus [6], 3.1. In addition, in the assay on Mus musculus [2], the Time is listed as 55.6 s. In the assay with Mus musculus [3], the Movement distance came to 245.9 cm.

`C=C(C)[C@@H]1CC=C(C)[C@@H](O)[C@@H]1O`: the inhibition result in the assay on Rattus norvegicus [12] is “Active”. The Activity stood at 78.6 with Mus musculus [1]; 2.7 cm/s with Mus musculus [4]; 13.1 with Mus musculus [5]; 3.2 in the assay on Mus musculus [6]; 80.5 in the assay on Mus musculus [13]; 439.6 cm in the assay on Mus musculus [15]. Besides, the Activity in the assay with Mus musculus [16] is 3.6 cm/s; in the assay on Mus musculus [17], 6.5; in the assay with Mus musculus [18], 14.8; in the assay on Rattus norvegicus [19], 81.9; in the assay with Rattus norvegicus [20], 2.5 cm/s; in the assay on Rattus norvegicus [21], 305.6 cm. Also, the Activity with Rattus norvegicus [22] is recorded as 4.3; in the assay on Rattus norvegicus [24] it was 10.7. The values for the Time in the assay on Mus musculus [2], in the assay on Mus musculus [14] and with Rattus norvegicus [23] were 64 s, 74.8 s and 62.6 s, respectively. Further, the Movement distance in the assay on Mus musculus [3] is reported as 332.6 cm.

Consider `C=C(C)[C@H]1CC=C(C)[C@@H](O)[C@H]1O`, for which the Activity in the assay with Mus musculus [1] is on record as 82.4; with Mus musculus [4], 2.1 cm/s; in the assay with Mus musculus [5] it was 8.1; with Mus musculus [6], 7.9. For the same compound, in the assay on Mus musculus [2], the Time was determined as 56.6 s. The Movement distance with Mus musculus [3] is listed as 257.7 cm.
